Screening data: PubChem, several laboratories
RBBP9 inhibitor: human RBBP9 hydrolase inhibition; recombinant RBBP9, FP-Rh probe fluorescence polarization; inhibition, % at 7.94 µM; 0.2% of 220,000 active; AID 1515;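 active means inhibition above the campaign mean of all tested compounds plus 3 SD, cut at about 14% in these data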;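 further: plate controls were DMSO wells with RBBP9 for no effect and wells lacking RBBP9 protein for full effect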
Target sequence (O75884 whole entry, looked up): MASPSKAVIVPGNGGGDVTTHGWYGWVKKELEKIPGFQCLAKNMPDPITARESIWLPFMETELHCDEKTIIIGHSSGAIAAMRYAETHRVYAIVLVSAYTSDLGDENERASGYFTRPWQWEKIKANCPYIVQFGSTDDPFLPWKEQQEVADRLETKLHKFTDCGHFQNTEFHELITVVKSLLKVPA
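Test system – recombinant human RBBP9 · Input – RBBP9 2.5 µM in dispensing solution, pre-mixing · Medium – Tris buffer pH 8.0, NaCl, Pluronic · Schedule – preincubation 30 min plus labeling 45 min at 25 °C · Measured by – fluorescence polarization · Measure – % inhibition · Controls – DMSO and no-protein wells · Replicates – one well per compound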
PfM18AAP inh: blocks P. falciparum M18 aspartyl aminopeptidase. recombinant PfM18AAP, H-Glu-NHMec fluorogenic cleavage. inhibition, % at 7.35 µM. 1.2% of 290,000 active;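 active means inhibition above the campaign mean inhibition over all tested compounds plus 3 SD, cut at about 28% in these data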;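 further: 0% = plate median of test compound wells and 100% = 2 mM ZnCl2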
Wee1 stabilizer: human Wee1 degradation inhibition, primary screen | P30291 | HeLa Luc-Wee1K328M stability, luciferase luminescence; 100% = proteasome inhibitor MG132 effect | reporter increase, % at 5 µM | 1.2% of 220,000 active | AID 1321;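 active means activation above the mean of all tested compounds plus 3 SD, set per screening run, cut at about 8.8% in these data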;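 further: cells exposed to compound for 20 h before luminescence read; 0% = DMSO alone and 100% = MG132 at 30 µM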
L929 necroptosis: blocks zVAD induced death of L929 cells. L929 zVAD necroptosis rescue, ATP luminescence, 24 h; with zVAD 60 µM. viability rescue, % at 10 µM. 0.38% of 220,000 active. AID 1377;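 active means activation, scaled between plate controls, above about 75%, limit read from the data; inactive means activation under that limit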;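 further: 0% = zVAD with DMSO and 100% = DMSO alone without zVAD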
p97 inhibitor: inhibitors of human p97 ATPase; inhibition, % at 8 µM; recombinant p97 ATPase, Kinase-Glo ATP luminescence, 3 h; P55072; 0.42% of 220,000 active; in the data active means inhibition above about 15%;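 further: 0% = DMSO vehicle and 100% = wells lacking enzyme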
TNF necrop inh: TNF-alpha cell death inhibition in Jurkat FADD-/- cells. Jurkat FADD-/- TNF necroptosis rescue, ATP luminescence, 24 h; 0 = TNF only, 100 = no-TNF cells. activation (protection from cell death), % at 10 µM. 0.068% of 220,000 active. AID 463075;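 active means activation, meaning protection from cell death, of at least 50% relative to plate controls; inactive means activation below 50%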;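 further: necroptosis triggered by 40 ng/mL TNF-alpha added together with compound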
Wee1 stab conf: human Wee1 degradation inhibition, confirmation; activation, % at 5 µM; HeLa Luc-Wee1K328M degradation, luminescence; vehicle 0%, proteasome-blocked wells 100%; 4% of 1,100 active; shares compounds with Wee1 stabilizer; in the data active means activation above about 8.9%
An asterisk follows results filed as active; nt = no result shown. Rows were chosen to be rich in hits. Some 2.7% of all compounds tested hit in one or more screens of this group.

SMILES | RBBP9 inhibitor | PfM18AAP inh | Wee1 stabilizer | L929 necroptosis | p97 inhibitor | TNF necrop inh | Wee1 stab conf
Cn1c2c(c(=O)n(C)c1=O)C(CC(=O)Nc1ccc(F)cc1)C(=O)N2 (centres undefined) | -5 | 1 | 11* | 23 | 1 | 0 | 0
Cc1ccc(NC(=O)CCC(=O)c2cccs2)c(O)c1 | -9 | 6 | 15* | 1 | 0 | 1 | 0
CC(C)CCC(C)N=Cc1c(O)n(Cc2ccccc2)c(=O)c2ccccc12 (centres undefined) | -16 | -1 | 0 | 4 | -3 | 4 | nt
O=C(Cn1cnc2ccccc2c1=O)OCC(=O)c1ccc2c(c1)OCCO2 | 0 | -7 | 11* | 0 | 3 | 0 | 1
COC(=O)[C@H](Cc1ccccc1)NC(=O)NCCc1ccc(OC)cc1 | nt | -2 | nt | nt | nt | nt | nt
N#Cc1cccc(NC(=O)CSc2nnc(-c3n[nH]c4ccccc34)o2)c1 | 3 | 21 | 22* | 7 | 4 | 6 | 3
CC(=O)c1cc2c(C)c(C(=O)c3ccccc3)oc2cc1O | -1 | -7 | 12* | 1 | 3 | 1 | -2
CCN(CCCNC(=O)C1CCN(S(=O)(=O)CC)CC1)c1cccc(C)c1 | 1 | 4 | 5 | 0 | 0 | -1 | nt
CCOC(=O)c1c(-c2ccccc2)oc2ccc(OC(C)=O)cc12 | -12 | 8 | 13* | 0 | -7 | 0 | -4
O=[N+]([O-])c1ccccc1CSc1nc2ccccc2o1 | -11 | -1 | 44* | 0 | 2 | 1 | -1
CC1CCN(c2cc(N3CCOCC3)c([N+](=O)[O-])cc2F)CC1 | 2 | -9 | 0 | 0 | -1 | -4 | nt
Cc1cc(=O)n2nc(N3CCC(C(=O)NCCc4ccc(Cl)cc4)CC3)sc2n1 | nt | -3 | nt | nt | nt | nt | nt
COc1cc(C(=O)NCc2nnc(SCC(=O)Nc3nc4ccccc4s3)o2)cc(OC)c1OC | -7 | 31* | 12* | 0 | 0 | 1 | 1
CCn1c(C)nc2cc(C(=O)NNC(=S)Nc3ccccc3OC)ccc21 | 0 | 3 | -3 | 0 | 8 | -3 | nt
C=CCNC(=O)C1CC(=O)N(c2ccc(OCC(=O)Nc3ccc(Cl)cc3)cc2)C1 (centres undefined) | nt | -1 | nt | nt | nt | nt | nt
O=C(Cn1cnc2ccccc2c1=O)Nc1ccc2c(c1)OCCO2 | -3 | -1 | 11* | 1 | 1 | 0 | 6
CC(=O)c1c(COC(=O)c2ccc(C)cc2)nc2ccccc2[n+]1[O-] | -6 | -1 | 16* | 0 | 6 | 4 | -1
Cc1ccsc1C1C(C#N)=C(N)Oc2n[nH]c(C)c21 (centres undefined) | -8 | 7 | -1 | 1 | -4 | -2 | nt
O=C(CN(C(=O)c1csnn1)c1ccccc1C(F)(F)F)NC1CCCCC1 | nt | -4 | nt | nt | nt | nt | nt
Cc1cc(C)nc(NC(=O)c2ccc(COc3ccccc3Cl)cc2)c1 | -4 | -1 | 14* | 3 | -1 | 2 | 2
Cc1ccc(-c2cc(C(=O)N3CCN(C(=O)c4ccco4)CC3)[nH]n2)c(C)c1 | nt | -3 | nt | nt | nt | nt | nt
COc1ccccc1NC(=O)CNC(=O)c1ccc(F)cc1 | 1 | 3 | 11* | -1 | 6 | 0 | 1
CCn1c(SCCC(=O)O)nnc1-c1cccnc1 | -2 | -1 | 0 | 2 | 4 | 2 | nt
CCOC(=O)CC/C(C)=N\N=C1\SC(CC(=O)O)C(=O)N1c1ccccc1 (centres undefined) | -1 | 10 | 0 | 0 | 6 | 1 | nt
Cc1cccc(CC(=O)N2CCC(N3CCC(C(=O)N4CCOCC4)CC3)CC2)c1 | -6 | -6 | -2 | 0 | 4 | 0 | nt
SMILES | RBBP9 inhibitor | PfM18AAP inh | Wee1 stabilizer | L929 necroptosis | p97 inhibitor | TNF necrop inh | Wee1 stab conf
COc1cccc(/C=N/Nc2ncnc(Cl)c2N)c1O | -4 | 27 | 1 | 0 | -3 | -9 | nt
Cc1cccc(C)c1NC(=O)c1c(-c2ccccc2)noc1C | -1 | 4 | 11* | 1 | 4 | -1 | 2
CCN1CCCc2cc(CN(CCN3CCOCC3)C(=S)Nc3cccc(OC)c3)ccc21 | -3 | 7 | -5 | 0 | -3 | 3 | nt
Cn1c(=O)c2c(ncn2CCCc2ccccc2)n(C)c1=O | -6 | -1 | 12* | 0 | 3 | 1 | 2
CCN(CC)CCN(Cc1cc2cc3c(cc2[nH]c1=O)OCCO3)C(=S)NCC1CCCO1 (centres undefined) | -5 | 6 | 2 | 0 | 7 | -2 | nt
CCn1c(=O)n(CC)c2cc(N3CCCC3)c(NC(=O)c3ccc(OC)c(Br)c3)cc21 | nt | 26 | nt | nt | nt | nt | nt
Cc1ccc(S(=O)(=O)NCC(=O)OCC(=O)NCc2ccc(F)cc2)cc1 | 2 | 4 | 1 | 0 | -5 | 1 | nt
COc1ccc(NC(=O)CN(C)S(=O)(=O)c2ccc3c(c2)c(=O)n(C)c(=O)n3C)cc1 | nt | 2 | nt | nt | nt | nt | nt
O=C(NCc1cccs1)c1cccc(Nc2nc3ccc(Br)cc3[nH]2)c1 | -8 | -2 | 15* | 1 | 11 | -1 | 3
O=C(CSc1ccccc1)N(c1ccc(Br)cc1)c1nccs1 | -5 | 2 | -3 | 0 | 4 | 2 | nt
Cc1sc2c(c1C)CN(CCN1CCOCC1)CN2C(=O)c1ccccc1 | -11 | 0 | 5 | 0 | 4 | 1 | nt
O=C(CSCc1ccccc1)Nc1ccc2c(c1)OCO2 | -3 | 1 | 12* | 0 | 2 | 22 | 4
COc1ccc(NC(=O)CSc2ccccn2)cc1 | 0 | -10 | -1 | 0 | 1 | 1 | nt
CCCCNC(=O)N1c2ccccc2CC1C (centres undefined) | -1 | 0 | -1 | 2 | 2 | 4 | nt
O=C(CCc1nnc2ccc(NCc3ccco3)nn12)Nc1ccccn1 | nt | 26 | nt | nt | nt | nt | nt
COC(=O)[C@H](C)NC(=O)Nc1ccc(OC)c(OC)c1 | 4 | -2 | 0 | 0 | 6 | -2 | nt
O=C(O)CCC(=O)c1cccc2ccccc12 | -7 | -2 | -3 | 1 | -1 | -1 | nt
Cc1ccc2c(c1)N(C(C)C(=O)NCCc1ccccc1)C(=O)CO2 (centres undefined) | -3 | 2 | 12* | 0 | -5 | 0 | 0
CC1(C)CC(=O)C2=C(C1)N=C1SCCC(=O)N1C2c1cccc([N+](=O)[O-])c1 (centres undefined) | 5 | 2 | 12* | 1 | 1 | 0 | 0
COc1ccccc1-c1nnc(Nc2nc3c(OC)cccc3s2)o1 | -9 | 4 | 15* | 1 | 1 | -10 | 4
S=C(Nc1cccc(Cl)c1)N1CCN(Cc2ccccc2)CC1 | -5 | -1 | 11* | 0 | 4 | 1 | 4
O=C(CSc1nnc(CNC(=O)c2cccs2)o1)Nc1ccccc1 | 0 | 1 | 18* | 0 | 12 | 0 | -2
COc1ccccc1NC(=O)c1cccc2c(Br)cccc12 | nt | -5 | nt | nt | nt | nt | nt
Cn1c(=O)[nH]c(=O)c2c1nc(Br)n2CCCc1ccccc1 | -1 | 2 | -2 | 0 | 1 | -1 | nt
